Test results reported in ChEMBL document CHEMBL3994573, “Cytotoxic Lanostanoids from Poria cocos” (J Nat Prod, 2016).

Legend:
Assay type in all cases: functional, cell-based
[1] = test system: CCRF-CEM; assay: Antiproliferative activity against human CCRF-CEM cells after 72 hrs by MTT assay
Method in brief: (§1)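 Leukemia cells (ATCC) grown in RPMI-1640 with 10% FCS, 2 mM glutamine, penicillin/streptomycin at 37 °C, 5% CO2. Seeded at 4 × 10^4 per well. Exposed 72 h to 1.25, 2.5, 5, 10 and 20 μg/mL (DMSO under 0.02%). MTT formazan dissolved in DMSO, read as OD570 − OD620. IC50 = concentration giving half the control absorbance. n = 4 wells per experiment, four separate experiments, ± SD.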

[2] = test system: K562; assay: Antiproliferative activity against human K562 cells after 72 hrs by MTT assay; conditions: K562, 72 h; method in brief: as §1
[3] = test system: MOLT-4; assay: Antiproliferative activity against human MOLT4 cells after 72 hrs by MTT assay; conditions: MOLT-4, 72 h; method in brief: as §1
[4] = test system: HL-60; assay: Antiproliferative activity against human HL60 cells after 72 hrs by MTT assay; conditions: HL-60, 72 h; method in brief: as §1

SMILES | IC50 [1] [µM] | IC50 [2] [µM] | IC50 [3] [µM] | IC50 [4] [µM]
C=C(CC[C@@H](C(=O)O)[C@H]1[C@H](O)C[C@@]2(C)C3=CC[C@@H](C(=C)C)[C@](C)(CCC(=O)O)C3=CC[C@]12C)C(C)C [PORICOIC ACID A] | > 40 | > 40 | > 40 | > 40
C=C(CC[C@@H](C(=O)O)[C@H]1[C@H](O)C[C@@]2(C)C3=CC[C@H]4C(C)(C)[C@@H](OC(C)=O)CC[C@]4(C)C3=CC[C@]12C)C(C)C | 2.7 | 18.6 | 13.8 | 7.3
C=C(CC[C@@H](C(=O)O)[C@H]1[C@H](O)C[C@@]2(C)C3=CC[C@H]4C(C)(C)C(=O)CC[C@]4(C)C3=CC[C@]12C)C(C)C [POLYPORENIC ACID B] | 25.5 | 26.3 | 27.6 | 31.8
C=C(CC[C@@H](C(=O)O)[C@H]1CC[C@@]2(C)C3=CC[C@H]4C(C)(C)[C@@H](O)CC[C@]4(C)C3=CC[C@]12C)C(C)C [DEHYDROEBURICOIC ACID] | 6.3 | 25.6 | 14.3 | 6
COc1cccc2c1C(=O)c1c(O)c3c(c(O)c1C2=O)C[C@@](O)(C(=O)CO)C[C@@H]3O[C@H]1C[C@H](N)[C@H](O)[C@H](C)O1 [DOXORUBICIN] | 0.01 | 0.5 | 0.01 | 0.01
CC(C)=CCC[C@@H](C(=O)O)[C@H]1CC[C@@]2(C)C3=CC[C@H]4C(C)(C)[C@@H](O)CC[C@]4(C)C3=CC[C@]12C [DEHYDROTRAMETENOLIC ACID] | 13.1 | 14.8 | 16.2 | 20
C=C(C)C(=O)CC[C@@H](C(=O)O)[C@H]1[C@H](O)C[C@@]2(C)C3=C(CC[C@]12C)[C@@]1(C)CC[C@H](O)C(C)(C)[C@@H]1CC3 | > 40 | > 40 | > 40 | > 40
C=C(CC[C@@H](C(=O)O)[C@H]1[C@H](O)C[C@@]2(C)C3=CC[C@H]4C(C)(C)[C@H](O)CC[C@]4(C)C3=CC[C@]12C)C(C)C | > 40 | > 40 | > 40 | > 40
C=C(CC[C@@H](C(=O)O)[C@H]1[C@H](O)C[C@@]2(C)C3=CC[C@H]4C(C)(C)[C@@H](O)CC[C@]4(C)C3=CC[C@]12C)C(C)C [DEHYDROTUMULOSIC ACID] | > 40 | > 40 | > 40 | > 40
CC(C)=CCC[C@@H](C(=O)O)[C@H]1[C@H](O)C[C@@]2(C)C3=CC[C@H]4C(C)(C)[C@@H](O)CC[C@]4(C)C3=CC[C@]12C | > 40 | > 40 | > 40 | > 40
C=C(CC[C@@H](C(=O)O)[C@H]1[C@H](O)C[C@@]2(C)[C@]34C=C[C@@]5(OO3)C(C)(C)[C@@H](O)CC[C@]5(C)C4=CC[C@]12C)C(C)C | > 40 | > 40 | > 40 | > 40
C=C(CC[C@@H](C(=O)O)[C@H]1[C@H](O)C[C@@]2(C)[C@]34C=C[C@@]5(OO3)C(C)(C)[C@@H](OC(=O)CO)CC[C@]5(C)C4=CC[C@]12C)C(C)C | > 40 | > 40 | > 40 | > 40
CC(C)=CCC[C@@H](C(=O)O)[C@H]1[C@H](O)C[C@@]2(C)C3=C(CC[C@]12C)[C@@]1(C)CC[C@H](O)C(C)(C)[C@@H]1CC3 | > 40 | > 40 | > 40 | > 40

Next, values leading:

IC50 [1] [µM] | IC50 [2] [µM] | IC50 [3] [µM] | IC50 [4] [µM] | SMILES
> 40 | > 40 | > 40 | > 40 | C=C(CC[C@@H](C(=O)O)[C@H]1[C@H](O)C[C@@]2(C)C3=CCC4[C@](C)(CC[C@H](O)[C@]4(C)CO)C3=CC[C@]12C)C(C)C (stereo partly specified)
> 40 | > 40 | > 40 | > 40 | C=C(CC[C@@H](C(=O)O)[C@H]1[C@H](O)C[C@@]2(C)C3=CC=C4C(C)(C)C(=O)CC[C@]4(C)C3=CC[C@]12C)C(C)C
> 40 | > 40 | > 40 | > 40 | C=C(CC[C@@H](C(=O)O)[C@H]1[C@H](O)C[C@@]2(C)C3=C(CC[C@]12C)[C@@]1(C)CC[C@H](O)C(C)(C)[C@@H]1CC3=O)C(C)C
> 40 | > 40 | > 40 | > 40 | CC(C)C(=O)CC[C@@H](C(=O)O)[C@H]1[C@H](O)C[C@@]2(C)C3=CC[C@H]4C(C)(C)[C@H](O)CC[C@]4(C)C3=CC[C@]12C
> 40 | > 40 | > 40 | > 40 | C=C(CC[C@@H](C(=O)O)[C@H]1[C@H](O)C[C@@]2(C)C3=C(CC[C@]12C)[C@@]1(C)CC[C@@H](O)C(C)(C)[C@@H]1CC3=O)C(C)C
> 40 | > 40 | > 40 | > 40 | CC(C)C(=O)CC[C@@H](C(=O)O)[C@H]1[C@H](O)C[C@@]2(C)C3=CC[C@H]4C(C)(C)[C@@H](O)CC[C@]4(C)C3=CC[C@]12C
